# Assay outcomes from PubChem BioAssay.
# Kir21 block = inhibitors of mouse Kir2.1 inward-rectifier potassium channel; HEK293-Kir2.1, FluxOR thallium flux fluorescence; hits give low values; B-score at 10 µM; 310,000 tested, 0.85% active; AID 1672, 2009;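 active = fluorescence ratio B-score at or below minus 3 SD of library scores, with starting-brightness B-score within 2 SD, cut at about -4.2 in these data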;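 also: channel flux triggered by added potassium and thallium sulfate stimulus; B-score of peak minus minimum fluorescence over baseline after thallium stimulus; more negative B-score means stronger Kir2.1 block with less thallium influx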
# KCNQ1 pot = potentiators or activators of KCNQ1 channel, primary screen, cell-based, thallium flux, high-throughput | B-score at 10 µM | 310,000 tested, 0.35% active | CHO-K1 KCNQ1, thallium flux FluxOR fluorescence; hits give high values | Potassium voltage-gated channel subfamily KQT member 1 (Homo sapiens), P51787;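 active = fluorescence ratio B-score, a plate-corrected score, at least three library SD, with initial intensity B-score within 5 SD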
#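 assay system = KCNQ1-transfected CHO-K1 cells | medium = assay buffer with matched DMSO | probe or stimulus = depolarizing K+/Tl+ stimulus, K2SO4 and Tl2SO4 each 12.5 mM in 5x stock | dosing = single dose | incubation = dye 90 min, compound 20 min, room temperature | detection = kinetic FluxOR fluorescence, 10 s baseline plus 110 s post-stimulus | evaluation = ratio B score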
# KCNK9 block = KCNK9 potassium channel inhibitors, primary screen, HEK293 cells, thallium flux. FluxOR thallium flux fluorescence; hits give low values. 310,000 tested, 1.2% active. Potassium channel subfamily K member 9 (Homo sapiens), Q9NPC2. B-score at 10 µM;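 active = ratio B-score over 3 SD below the library mean, with starting fluorescence within 5 SD of its mean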;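 also: negative B-score means less thallium flux so channel inhibition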
# Target sequence (Q9NPC2 whole entry, looked up): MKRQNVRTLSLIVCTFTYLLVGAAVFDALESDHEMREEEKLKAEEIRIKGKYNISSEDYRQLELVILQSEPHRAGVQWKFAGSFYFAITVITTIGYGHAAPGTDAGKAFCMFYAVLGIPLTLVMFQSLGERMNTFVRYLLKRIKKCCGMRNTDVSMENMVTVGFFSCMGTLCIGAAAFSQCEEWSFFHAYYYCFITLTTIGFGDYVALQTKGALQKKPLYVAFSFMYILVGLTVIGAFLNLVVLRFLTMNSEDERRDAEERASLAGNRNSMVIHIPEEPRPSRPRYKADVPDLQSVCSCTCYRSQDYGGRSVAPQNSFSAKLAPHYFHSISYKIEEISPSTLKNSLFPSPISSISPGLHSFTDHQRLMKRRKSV
# KCNK3 block = human KCNK3 channel inhibitors, primary screen, CHO cells, FluxOR thallium flux, B-score. Potassium channel subfamily K member 3 (Homo sapiens), O14649. FluxOR fluorescence; hits give low values. B-score at 10 µM. 340,000 tested, 0.84% active. AID 602410, 2012;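 active = B-score under library mean minus 4 SD, starting fluorescence ratio at most library mean plus 5 SD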;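 also: more negative B-score means stronger inhibition of thallium flux through KCNK3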
# KCNQ1 block = inhibitors of human KCNQ1 channel, primary screen, cell-based, thallium flux, high-throughput; Potassium voltage-gated channel subfamily KQT member 1 (Homo sapiens), P51787; CHO-K1 KCNQ1, FluxOR thallium flux fluorescence; hits give high values; B-score at 10 µM; 310,000 tested, 1.3% active;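 active = compounds whose thallium flux B-score, printed positive for inhibition, exceeds three library SD while starting fluorescence stays within three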;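 also: channel opened by potassium depolarization with thallium stimulus after 20 min compound exposure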
# hERG protect = hERG rescue from dofetilide block, primary screen, cell-based, CHO-hERG, FluxOR thallium flux, dofetilide IC70; 310,000 tested, 0.51% active; dofetilide IC70 present; AID 1511, 2009; activation (rescue from dofetilide block), less the hit threshold, % at 10 µM; Voltage-gated inwardly rectifying potassium channel KCNH2 (Homo sapiens), Q12809;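 active = activation above the mean of controls blocked by dofetilide plus 5 SD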;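 also: thallium influx through hERG after potassium depolarization seen as dye fluorescence rise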
# KCNK3 confirm = retest of human KCNK3 channel inhibitors, confirmation, CHO cells, FluxOR thallium flux, triplicate; shares compounds with KCNK3 block; FluxOR fluorescence; 0% buffer, 100% carvedilol maximal block; ratio percent of control, % at 10 µM; 2,400 tested, 99% active;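 active = ratio percent of control, averaged over triplicates, above buffer control mean plus 5 SD, cut at about 64% in these data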;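 also: ratio is the fluorescence rise from min to max over baseline after thallium stimulus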
# KCNK3 uninduced = thallium flux inhibition in non-induced cells, primary screen, counter-screen for KCNK3 inhibitor project, cell-based, non-induced KCNK3 line, FluxOR thallium, triplicate. thallium flux ratio (lower = more inhibition) at 10 µM. shares compounds with KCNK3 block. AID 651747, 2012. non-induced KCNK3 parental cells; hits give low values. 2,400 tested, 40% active;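 active = thallium flux ratio, averaged over three wells, more than 5 SD below the buffer control mean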;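 also: host cells are CHO cells without KCNK3 induction; ratio is peak minus trough fluorescence over baseline then normalized to buffer controls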
# The depositor's hits bear a star; i = inactive; / = not tested or not shown. An excerpt weighted towards active compounds, which were near 3.8% of everything screened.
SMILES,Kir21 block,KCNQ1 pot,KCNK9 block,KCNK3 block,KCNQ1 block,hERG protect,KCNK3 confirm,KCNK3 uninduced
OCC1(Cc2ccccc2)CCCN(Cc2cn[nH]c2-c2ccccc2)C1 (centres undefined),-1.2,i,i,i,i,-5,/,/
COCCN(CCOC)c1nc(-c2ccc(C)cc2)nc2ccccc12,0.25,i,i,-12*,i,-14,86*,0.13*
CCOc1ccc(S(=O)(=O)Nc2cccc(C(=O)NCC3CCCO3)c2)cc1 (centres undefined),0.12,i,i,i,i,-7,/,/
Cc1cccc2c1-c1sc(C(=O)N3CCc4ccccc4C3)cc1CO2,0.57,i,i,-8.7*,i,-7,87*,0.14*
COc1ccc(C2Nc3ccccc3C(=O)N2c2ccc(C)cc2)cc1Cn1nnc2ccccc21 (centres undefined),-1.1,i,i,-8.8*,i,-12,111*,0.16*
COc1ccc(NC(=O)CNC(c2ccccc2)c2ccccc2)cc1,-0.03,i,i,i,i,-4,/,/
O=S(=O)(NC(=NCCc1ccc(Cl)cc1)c1ccccc1Cl)c1cccs1,-2.6,i,i,-8.9*,i,-17,114*,0.16*
COc1ccc(CC(=O)N(Cc2ccccc2)c2ccc(C)cc2)cc1OC,-4,i,i,i,i,-11,/,/
C(=C/c1nccc2c1[nH]c1ccccc12)/c1ccc2c(c1)OCO2,-0.55,i,i,-11*,i,-13,99*,i
Cc1ccc(OCn2c(=O)sc3ccccc32)cc1,1.6,i,i,-11*,i,-9,112*,i
N#Cc1ccccc1Sc1ccccc1C(=O)OCc1nnc(-c2ccccc2)o1,-0.73,i,i,-9.9*,i,-8,78*,i
COc1ccc(OC)c(-c2csc(N(CC3CCCO3)C(=O)C3CCCCC3)n2)c1 (centres undefined),0.31,i,i,-9.5*,i,-9,93*,i
CCOC(=O)c1oc2ccccc2c1COC(=O)CNC(=O)c1ccccc1OC,0.67,i,i,i,i,-13,/,/
Cc1sc2ncnc(N3CCN(Cc4ccccc4)CC3)c2c1-c1ccccc1,0.05,57*,i,-9.6*,i,-13,112*,0.16*
COc1ccccc1C(CC(=O)Nc1ccc(Cl)cc1)c1ccc(OC(C)C)cc1 (centres undefined),-1.2,i,i,i,i,-6,/,/
O=C(CSc1nc2ccccc2c(=O)n1Cc1ccco1)c1ccccc1,-0.72,i,i,-11*,i,1,91*,i
O=C(Nc1ccc2nc(-c3ccco3)[nH]c2c1)c1ccco1,-0.34,i,i,-8.9*,i,-15,140*,i
O=C(COC(=O)c1cccc(Cl)c1)Nc1cccc(S(=O)(=O)NC2=NCCC2)c1,/,/,/,i,/,/,/,/
CC(=O)N1N=C2/C(=C/c3ccccc3)CCCC2C1c1ccccc1 (centres undefined),-1.7,i,i,-9.6*,i,-12,103*,i
COCc1cc(C)nc(SCc2ccc(Br)cc2)c1C#N,0.14,i,i,-11*,i,-8,106*,i
COc1ccc(C(=O)N2CCN(CCc3ccccc3)CC2)cc1[N+](=O)[O-],-0.79,i,i,i,i,-10,/,/
COc1ccc(CCC(=O)Nc2ccc(OC)c(S(=O)(=O)N3CCCCC3)c2)cc1,/,/,/,i,/,/,/,/
CC(=O)C1=NN(c2ccc(Cl)cc2)C(c2ccc3c(c2)OCO3)N(C(C)=O)N1C (centres undefined),0.06,i,i,-8.8*,i,-7,95*,0.15*
CC1CCc2sc(C(=O)NC3CCCCC3)cc2C1 (centres undefined),/,/,/,i,/,/,/,/
COc1cc(/C=C/C(=O)O)cc(S(=O)(=O)Nc2ccccc2C(=O)NCc2ccco2)c1OC,/,/,/,i,/,/,/,/
SMILES,Kir21 block,KCNQ1 pot,KCNK9 block,KCNK3 block,KCNQ1 block,hERG protect,KCNK3 confirm,KCNK3 uninduced
Cc1sc2nc(SCc3nc(-c4cccs4)no3)n(-c3ccccc3)c(=O)c2c1C,-0.72,i,-7.7*,-12*,i,-9,109*,i
CCCn1c(SCC(=O)Nc2nnc(CC)s2)nnc1-c1ccncc1,2.6,i,i,i,i,-9,/,/
CCOc1cc(/C=N/NS(=O)(=O)c2ccccc2)ccc1OS(=O)(=O)c1ccc(C)cc1,-3.2,i,i,-9.4*,i,-13,102*,i
COc1ccc(Cl)cc1NC(=O)CN(C)C(=O)c1ccc(N2CCCCCC2)c([N+](=O)[O-])c1,-1.8,i,i,-12*,i,-17,107*,i
COC(=O)/C=C1\SC(N2CCOCC2)=C(c2ccc(OC)cc2)C1=O,1.1,i,i,i,i,-9,/,/
Cc1ccc2c(COC(=O)C3CSC4(C)CCC(=O)N34)cc(=O)oc2c1C (centres undefined),/,/,/,i,/,/,/,/
COc1ccc(S(=O)(=O)NCCSCc2ccccc2C)cc1Br,-1.3,i,i,-8.9*,i,-10,126*,0.13*
Cc1cc(-c2ccccc2)c2ccc(NC(=O)C(C)(C)C)nc2n1,-0.02,i,i,i,i,-6,/,/
COc1ccc(/C=N/N(C)C2=NCCN2)c(OC)c1OC,0.28,i,i,i,i,-7,/,/
O=C(NCCCn1ccnc1)c1ccc(S(=O)(=O)N2CCOCC2)cc1,0.53,i,i,i,i,-14,/,/
CCN1C(=O)/C(=C\N2CCN(C(=O)c3ccco3)CC2)SC1=S,-0.35,i,i,i,i,-4,/,/
O=C(Cc1noc2ccccc12)NNC(=S)Nc1ccc(Cl)cc1,-0.71,i,i,i,i,0,/,/
